Data: ChEMBL document CHEMBL3286162, “Synthesis and anticancer activity of novel quinoline-docetaxel analogues” (Bioorg Med Chem Lett, 2014)

Key:
HeLa [1] = assay: Antiproliferative against human HeLa cells after 72 hrs by MTT assay; format: functional, cell-based
Summary of the method: (§1)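 MTT cytotoxicity assay with 72 h continuous exposure of cells to test compounds, run alongside docetaxel as positive control. The panel comprised four parental human cancer lines (HeLa, A549, A2780, MCF-7) and two drug-resistant sublines (A2780-MDR, MCF-7-MDR).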

A549 [2] = assay: Antiproliferative against human A549 cells after 72 hrs by MTT assay; format: functional, cell-based; conditions: A549, 72 h; summary of the method: as §1
A2780 [3] = assay: Antiproliferative against human A2780 cells after 72 hrs by MTT assay; format: functional, cell-based; conditions: A2780, 72 h; summary of the method: as §1
A2780 [4] = assay: Antiproliferative against multidrug-resistant human A2780 cells after 72 hrs by MTT assay; format: functional, cell-based; conditions: A2780, 72 h; summary of the method: as §1
MCF7 [5] = assay: Antiproliferative against human MCF7 cells after 72 hrs by MTT assay; format: functional, cell-based; conditions: MCF7, 72 h; summary of the method: as §1
MCF7 [6] = assay: Antiproliferative against multidrug-resistant human MCF7 cells after 72 hrs by MTT assay; format: functional, cell-based; conditions: MCF7, 72 h; summary of the method: as §1
A2780 [7] = assay: Ratio of docetaxel IC50 to compound IC50 for human A2780 cells after 72 hrs by MTT assay; format: functional
MCF7 [8] = assay: Ratio of docetaxel IC50 to compound IC50 for multidrug-resistant human MCF7 cells after 72 hrs by MTT assay; format: functional
MCF7 [9] = assay: Ratio of docetaxel IC50 to compound IC50 for human MCF7 cells after 72 hrs by MTT assay; format: functional
HeLa [10] = assay: Ratio of docetaxel IC50 to compound IC50 for human HeLa cells after 72 hrs by MTT assay; format: functional
A549 [11] = assay: Ratio of docetaxel IC50 to compound IC50 for human A549 cells after 72 hrs by MTT assay; format: functional

Row | SMILES | IC50 (HeLa [1]) | IC50 (A549 [2]) | IC50 (A2780 [3]) | IC50 (A2780 [4]) | IC50 (MCF7 [5]) | IC50 (MCF7 [6]) | Ratio IC50 (A2780 [7]) | Ratio IC50 (MCF7 [8]) | Ratio IC50 (MCF7 [9]) | Ratio IC50 (HeLa [10]) | Ratio IC50 (A549 [11])
1 | COc1cc(C(=O)O[C@@H](C(=O)O[C@H]2C[C@@]3(O)[C@@H](OC(=O)c4ccccc4)[C@@H]4[C@]5(OC(C)=O)CO[C@@H]5C[C@H](O)[C@@]4(C)C(=O)[C@H](OC(C)=O)C(=C2C)C3(C)C)[C@@H](NC(=O)OC(C)(C)C)c2ccccc2)nc2ccccc12 | 34.9 nM | 32.3 nM | 30.1 nM | 21.3 nM | 47.6 nM | 18.2 nM | – | – | – | – | –
2 | CC(=O)O[C@@]12CO[C@@H]1C[C@H](O)[C@@]1(C)C(=O)[C@H](O)C3=C(C)[C@@H](OC(=O)[C@H](OC(=O)c4ccc5ncccc5c4)[C@@H](NC(=O)OC(C)(C)C)c4ccccc4)C[C@@](O)([C@@H](OC(=O)c4ccccc4)[C@H]21)C3(C)C | 34.6 nM | 38.8 nM | 23.1 nM | 30.2 nM | 30.7 nM | 8.8 nM | – | 20 | – | – | –
3 | CC(=O)O[C@H]1C(=O)[C@@]2(C)[C@H]([C@H](OC(=O)c3ccccc3)[C@]3(O)C[C@H](OC(=O)[C@H](OC(=O)c4cnc5ccccc5c4)[C@@H](NC(=O)OC(C)(C)C)c4ccccc4)C(C)=C1C3(C)C)[C@]1(OC(C)=O)CO[C@@H]1C[C@@H]2O | 36.3 nM | 41 nM | 34.2 nM | 29 nM | 43.3 nM | 37.8 nM | – | – | – | – | –
4 | COc1cc(C(=O)O[C@@H](C(=O)O[C@H]2C[C@@]3(O)[C@@H](OC(=O)c4ccccc4)[C@@H]4[C@]5(OC(C)=O)CO[C@@H]5C[C@H](O)[C@@]4(C)C(=O)[C@H](O)C(=C2C)C3(C)C)[C@@H](NC(=O)OC(C)(C)C)c2ccccc2)nc2ccccc12 | 39 nM | 33.4 nM | 32.9 nM | 43.9 nM | 12.8 nM | 25.6 nM | – | – | 2 | – | –
5 | CC(=O)O[C@H]1C(=O)[C@@]2(C)[C@H]([C@H](OC(=O)c3ccccc3)[C@]3(O)C[C@H](OC(=O)[C@H](OC(=O)c4nccc5ccccc45)[C@@H](NC(=O)OC(C)(C)C)c4ccccc4)C(C)=C1C3(C)C)[C@]1(OC(C)=O)CO[C@@H]1C[C@@H]2O | 41.2 nM | 35.3 nM | 16.9 nM | 18.6 nM | 26.6 nM | 45.9 nM | 2 | – | – | – | –
6 | CC(=O)O[C@@]12CO[C@@H]1C[C@H](O)[C@@]1(C)C(=O)[C@H](O)C3=C(C)[C@@H](OC(=O)[C@H](OC(=O)c4cnc5ccccc5c4)[C@@H](NC(=O)OC(C)(C)C)c4ccccc4)C[C@@](O)([C@@H](OC(=O)c4ccccc4)[C@H]21)C3(C)C | 41 nM | 41.2 nM | 44.8 nM | 34.9 nM | 17.8 nM | 36.3 nM | – | – | 2 | – | –
7 | CC(=O)O[C@@]12CO[C@@H]1C[C@H](O)[C@@]1(C)C(=O)[C@H](O)C3=C(C)[C@@H](OC(=O)[C@H](O)[C@@H](NC(=O)OC(C)(C)C)c4ccccc4)C[C@@](O)([C@@H](OC(=O)c4ccccc4)[C@H]21)C3(C)C [DOCETAXEL] | 50.1 nM | 35.2 nM | 33 nM | 126 nM | 38.5 nM | 180 nM | – | – | – | – | –

Molecules with a lower IC50 (HeLa [1]), results first:

Row | IC50 (HeLa [1]) | IC50 (A549 [2]) | IC50 (A2780 [3]) | IC50 (A2780 [4]) | IC50 (MCF7 [5]) | IC50 (MCF7 [6]) | SMILES | Ratio IC50 (A2780 [7]) | Ratio IC50 (MCF7 [8]) | Ratio IC50 (MCF7 [9]) | Ratio IC50 (HeLa [10]) | Ratio IC50 (A549 [11])
8 | 33.2 nM | 28.1 nM | 49.3 nM | 12.2 nM | 16.8 nM | 17.8 nM | CC(=O)O[C@@]12CO[C@@H]1C[C@H](O)[C@@]1(C)C(=O)[C@H](O)C3=C(C)[C@@H](OC(=O)[C@H](OC(=O)c4nccc5ccccc45)[C@@H](NC(=O)OC(C)(C)C)c4ccccc4)C[C@@](O)([C@@H](OC(=O)c4ccccc4)[C@H]21)C3(C)C | – | – | – | – | –
9 | 32.6 nM | 38.5 nM | 45.3 nM | 29.7 nM | 42 nM | 21.2 nM | CC(=O)O[C@@]12CO[C@@H]1C[C@H](O)[C@@]1(C)C(=O)[C@H](O)C3=C(C)[C@@H](OC(=O)[C@H](OC(=O)c4cn(C5CC5)c5cc(Cl)c(F)cc5c4=O)[C@@H](NC(=O)OC(C)(C)C)c4ccccc4)C[C@@](O)([C@@H](OC(=O)c4ccccc4)[C@H]21)C3(C)C | – | – | – | – | –
10 | 30.7 nM | 38.2 nM | 35 nM | 33.2 nM | 26.4 nM | 9.3 nM | CC(=O)O[C@@]12CO[C@@H]1C[C@H](O)[C@@]1(C)C(=O)[C@H](O)C3=C(C)[C@@H](OC(=O)[C@H](OC(=O)c4ccc5ccccc5n4)[C@@H](NC(=O)OC(C)(C)C)c4ccccc4)C[C@@](O)([C@@H](OC(=O)c4ccccc4)[C@H]21)C3(C)C | – | – | – | – | –
11 | 25.3 nM | 28.8 nM | 39.8 nM | 34.5 nM | 30.2 nM | 38.9 nM | CC(=O)O[C@H]1C(=O)[C@@]2(C)[C@H]([C@H](OC(=O)c3ccccc3)[C@]3(O)C[C@H](OC(=O)[C@H](OC(=O)c4cn(C5CC5)c5cc(Cl)c(F)cc5c4=O)[C@@H](NC(=O)OC(C)(C)C)c4ccccc4)C(C)=C1C3(C)C)[C@]1(OC(C)=O)CO[C@@H]1C[C@@H]2O | – | – | – | – | –
12 | 19.9 nM | 27.1 nM | 45.7 nM | 29.8 nM | 37.3 nM | 24.1 nM | CC(=O)O[C@H]1C(=O)[C@@]2(C)[C@H]([C@H](OC(=O)c3ccccc3)[C@]3(O)C[C@H](OC(=O)[C@H](OC(=O)c4ccc5ccccc5n4)[C@@H](NC(=O)OC(C)(C)C)c4ccccc4)C(C)=C1C3(C)C)[C@]1(OC(C)=O)CO[C@@H]1C[C@@H]2O | – | – | – | – | –
13 | 19.3 nM | 16 nM | 41.6 nM | 32.5 nM | 39.8 nM | 28.4 nM | CC(=O)O[C@@]12CO[C@@H]1C[C@H](O)[C@@]1(C)C(=O)[C@H](O)C3=C(C)[C@@H](OC(=O)[C@H](OC(=O)c4cc(-c5ccccc5)nc5ccccc45)[C@@H](NC(=O)OC(C)(C)C)c4ccccc4)C[C@@](O)([C@@H](OC(=O)c4ccccc4)[C@H]21)C3(C)C | – | – | – | – | 2
14 | 18.5 nM | 28.4 nM | 16.3 nM | 35.1 nM | 29.8 nM | 35.7 nM | CC(=O)O[C@H]1C(=O)[C@@]2(C)[C@H]([C@H](OC(=O)c3ccccc3)[C@]3(O)C[C@H](OC(=O)[C@H](OC(=O)c4ccc5ncccc5c4)[C@@H](NC(=O)OC(C)(C)C)c4ccccc4)C(C)=C1C3(C)C)[C@]1(OC(C)=O)CO[C@@H]1C[C@@H]2O | 2 | – | – | – | –
15 | 11.8 nM | 42.5 nM | 28.2 nM | 49.8 nM | 31.4 nM | 18.3 nM | CC(=O)O[C@H]1C(=O)[C@@]2(C)[C@H]([C@H](OC(=O)c3ccccc3)[C@]3(O)C[C@H](OC(=O)[C@H](OC(=O)c4cc(-c5ccccc5)nc5ccccc45)[C@@H](NC(=O)OC(C)(C)C)c4ccccc4)C(C)=C1C3(C)C)[C@]1(OC(C)=O)CO[C@@H]1C[C@@H]2O | – | – | – | 5 | –
